Experimental data from ChEMBL document CHEMBL1138975, “Design and synthesis of 4-substituted-8-(2-phenyl-cyclohexyl)-2,8-diaza-spiro[4.5]decan-1-one as a novel class of GlyT1 inhibitors: achieving selectivity against the mu opioid and nociceptin/orphanin FQ peptide (NOP) receptors” (Bioorg Med Chem Lett, 2006).
pEC50, pIC50: −log10 of the molar value.

What was measured:
[1] = biological target: T1, Sodium- and chloride-dependent glycine transporter 1 (Homo sapiens, UniProt P48067); test: Inhibition of [3H]glycine uptake at GlyT1
T1 sequence (P48067 whole entry): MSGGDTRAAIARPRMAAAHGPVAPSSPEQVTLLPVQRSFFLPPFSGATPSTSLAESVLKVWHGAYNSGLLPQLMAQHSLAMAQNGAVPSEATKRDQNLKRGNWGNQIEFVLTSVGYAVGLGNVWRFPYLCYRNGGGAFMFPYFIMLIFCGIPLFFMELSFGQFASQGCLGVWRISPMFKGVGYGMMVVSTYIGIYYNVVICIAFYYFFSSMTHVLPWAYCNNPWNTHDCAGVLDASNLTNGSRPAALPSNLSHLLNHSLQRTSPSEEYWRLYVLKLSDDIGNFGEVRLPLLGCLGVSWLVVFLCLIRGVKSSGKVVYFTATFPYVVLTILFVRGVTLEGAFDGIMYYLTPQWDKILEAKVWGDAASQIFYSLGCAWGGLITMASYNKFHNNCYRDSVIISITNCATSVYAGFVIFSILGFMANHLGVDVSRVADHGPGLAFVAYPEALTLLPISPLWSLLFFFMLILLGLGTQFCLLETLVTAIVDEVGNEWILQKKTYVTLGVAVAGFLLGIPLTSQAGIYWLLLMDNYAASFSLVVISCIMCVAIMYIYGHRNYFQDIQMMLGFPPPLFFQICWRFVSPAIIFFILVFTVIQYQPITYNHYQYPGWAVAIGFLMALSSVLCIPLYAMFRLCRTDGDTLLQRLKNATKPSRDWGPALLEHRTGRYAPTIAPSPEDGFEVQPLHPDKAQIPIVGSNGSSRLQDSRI

[2] = biological target: T2, Sodium- and chloride-dependent glycine transporter 2 (Homo sapiens, UniProt Q9Y345); test: Inhibition of [3H]glycine uptake at GlyT2
T2 sequence (Q9Y345 whole entry): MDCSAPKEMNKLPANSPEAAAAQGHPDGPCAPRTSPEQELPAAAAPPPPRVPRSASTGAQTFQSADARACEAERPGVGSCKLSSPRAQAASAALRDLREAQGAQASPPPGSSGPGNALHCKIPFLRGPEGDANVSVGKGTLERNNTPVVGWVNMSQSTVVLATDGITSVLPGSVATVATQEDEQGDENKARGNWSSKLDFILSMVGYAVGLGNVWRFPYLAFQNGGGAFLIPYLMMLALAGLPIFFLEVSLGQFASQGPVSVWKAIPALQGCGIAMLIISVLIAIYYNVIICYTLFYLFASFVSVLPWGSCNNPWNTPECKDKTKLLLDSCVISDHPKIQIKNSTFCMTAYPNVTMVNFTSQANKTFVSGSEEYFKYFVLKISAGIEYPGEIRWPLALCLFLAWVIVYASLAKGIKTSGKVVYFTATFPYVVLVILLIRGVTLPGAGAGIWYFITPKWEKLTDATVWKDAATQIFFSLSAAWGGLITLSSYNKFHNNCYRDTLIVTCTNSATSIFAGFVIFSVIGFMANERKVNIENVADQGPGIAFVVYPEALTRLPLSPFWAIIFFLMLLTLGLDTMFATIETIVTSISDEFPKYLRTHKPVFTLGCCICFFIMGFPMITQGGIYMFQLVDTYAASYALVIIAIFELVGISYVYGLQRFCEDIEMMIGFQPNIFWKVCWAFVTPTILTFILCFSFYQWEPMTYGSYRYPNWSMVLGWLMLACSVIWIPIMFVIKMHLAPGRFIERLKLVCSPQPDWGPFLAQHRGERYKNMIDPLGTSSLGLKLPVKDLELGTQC

Nociceptin receptor = Nociceptin receptor (Homo sapiens, UniProt P41146); test: Displacement of [3H]NOP from human NOP receptor expressed in HEK293 cells; assay type: cell-based
In short: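 Radioligand binding using membranes from HEK293 cells stably (permanently) transfected with human NOP receptor; displacement of [3H]-NOP measured.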

Nociceptin receptor, sequence (P41146 whole entry): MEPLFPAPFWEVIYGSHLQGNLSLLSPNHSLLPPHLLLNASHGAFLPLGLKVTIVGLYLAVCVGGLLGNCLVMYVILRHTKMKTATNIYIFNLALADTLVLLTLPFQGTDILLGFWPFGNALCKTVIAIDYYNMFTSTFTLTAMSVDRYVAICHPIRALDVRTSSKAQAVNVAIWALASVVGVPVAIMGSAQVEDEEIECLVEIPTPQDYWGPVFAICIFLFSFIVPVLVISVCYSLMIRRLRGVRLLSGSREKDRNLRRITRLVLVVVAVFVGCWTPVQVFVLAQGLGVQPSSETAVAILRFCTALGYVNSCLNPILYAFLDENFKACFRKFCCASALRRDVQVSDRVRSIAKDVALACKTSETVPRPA

| SMILES | pEC50 [1] | pEC50 [2] | pIC50 (Nociceptin receptor) |
| --- | --- | --- | --- |
| O=C1NC[C@H](c2ccccc2)C12CCN([C@@H]1CCCC[C@@H]1c1ccccc1)CC2 | 5.54 |  |  |
| O=C1NC[C@H](c2ccc(F)cc2)C12CCN([C@H]1CCCC[C@H]1c1ccc(F)cc1)CC2 | 5.89 | 5.08 |  |
| COc1ccc(C2CNC(=O)C23CCN(C2CCCCC2c2ccc(F)cc2)CC3)cc1 (stereo unspecified) | 6.95 |  |  |
| O=C1NCC(c2ccccc2)C12CCN(C1CCCCC1c1ccccc1)CC2 (stereo unspecified) | 6.63 | 4.60 | < 5.00 |
| O=C1NC[C@H](c2ccc(F)cc2)C12CCN([C@@H]1CCCC[C@@H]1c1ccc(F)cc1)CC2 | 7.44 | 4.40 | < 5.00 |
| O=C1NC[C@@H](c2ccccc2)C12CCN([C@H]1CCCC[C@H]1c1ccccc1)CC2 | 6.61 | 4.40 | < 5.00 |
| O=C1NC[C@@H](c2ccc(F)cc2)C12CCN([C@@H]1CCCC[C@@H]1c1ccc(F)cc1)CC2 | 7.37 | 4.78 | < 5.00 |
| O=C1NC[C@@H](c2ccccc2)C12CCN([C@@H]1CCCC[C@@H]1c1ccccc1)CC2 | 5.55 |  |  |
| O=C1NC[C@H](c2ccccc2)C12CCN([C@H]1CCCC[C@H]1c1ccccc1)CC2 | 7.21 |  | < 5.00 |
| O=C1NC[C@@H](c2ccc(F)cc2)C12CCN([C@H]1CCCC[C@H]1c1ccc(F)cc1)CC2 | 5.97 | < 4.52 |  |
| O=C1NCC(c2ccc(F)cc2)C12CCN(C1CCCCC1c1ccc(C(F)(F)F)cc1)CC2 (single isomer, unassigned; diastereomer 1) | 5.63 |  |  |
| O=C1NCC(c2ccc(Cl)c(Cl)c2)C12CCN(C1CCCCC1c1ccc(F)cc1)CC2 (single isomer, unassigned; diastereomer 1) | 6.57 |  |  |
| O=C1NCC(c2ccccc2)C12CCN(C1CCCCC1c1ccc(F)cc1)CC2 (single isomer, unassigned; diastereomer 1) | 6.78 |  |  |
| COc1ccc(C2CNC(=O)C23CCN(C2CCCCC2c2ccc(C)cc2)CC3)cc1 (single isomer, unassigned; diastereomer 1) | 5.95 |  |  |
| O=C1NCC(c2ccc(F)cc2)C12CCN(C1CCCCC1c1ccc(C(F)(F)F)cc1)CC2 (single isomer, unassigned; diastereomer 2) | 6.02 |  |  |
| O=C1NCC(c2ccc(Cl)c(Cl)c2)C12CCN(C1CCCCC1c1ccc(F)cc1)CC2 (single isomer, unassigned; diastereomer 2) | 5.66 |  |  |
| O=C1NCC(c2ccccc2)C12CCN(C1CCCCC1c1ccc(F)cc1)CC2 (single isomer, unassigned; diastereomer 2) | 7.32 |  |  |
| COc1ccc(C2CNC(=O)C23CCN(C2CCCCC2c2ccc(C)cc2)CC3)cc1 (single isomer, unassigned; diastereomer 2) | 4.78 |  |  |
| O=C1NCC(c2ccc(F)cc2)C12CCN(C1CCCCC1c1ccc(C(F)(F)F)cc1)CC2 (single isomer, unassigned; diastereomer 3) | 6.89 |  |  |
| O=C1NCC(c2ccc(F)cc2)C12CCN(C1CCCCC1c1ccc(C(F)(F)F)cc1)CC2 (stereo in doubt) | 7.04 |  |  |
